# High-throughput results deposited in PubChem BioAssay by several laboratories.
# Rows were chosen to be rich in hits. Some 8.2% of all compounds tested hit in one or more screens of this group.
# M1 antag = antagonists of rat M1 muscarinic receptor. P08482. CHO-M1 cells, Fluo-4 calcium, ACh EC80 antagonist mode; stronger effect = lower value. B-score at 10 µM. 3.4% of 64,000 active. AID 628;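 active = calcium fluorescence response, raw or row-and-column corrected B-score, differing from the plate sample mean either way at a set confidence level, mostly lower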
# HePTP inh = human HePTP phosphatase inhibition | P35236 | recombinant HePTP phosphatase activity, OD absorbance | inhibition, % at 20 µM | 0.64% of 110,000 active; in the data active = inhibition above about 50%; inconclusive = no clear call, values can overlap the other calls;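 note: plate controls were vehicle for no effect and reference inhibitor for full effect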
# Target sequence (P35236 whole entry, looked up): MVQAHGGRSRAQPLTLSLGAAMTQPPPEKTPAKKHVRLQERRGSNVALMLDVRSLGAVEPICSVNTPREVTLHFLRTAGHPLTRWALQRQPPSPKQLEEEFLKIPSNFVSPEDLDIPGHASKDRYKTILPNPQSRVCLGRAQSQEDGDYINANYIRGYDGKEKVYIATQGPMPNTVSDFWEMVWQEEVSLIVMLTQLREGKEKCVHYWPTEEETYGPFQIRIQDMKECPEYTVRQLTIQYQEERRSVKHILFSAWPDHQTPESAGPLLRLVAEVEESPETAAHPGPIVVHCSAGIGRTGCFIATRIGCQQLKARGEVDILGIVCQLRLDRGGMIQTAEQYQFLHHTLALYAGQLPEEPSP
# RORA act = activators of human nuclear receptor RORA; P35398; activation, % at 10 µM; AID 560; CHO-K1 Gal4-RORA LBD luciferase reporter, luminescence; percent increase over mock-subtracted basal signal; 1.5% of 65,000 active;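 active = activation above the mean of all tested compounds plus 3 SD, cut at about 49% in these data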;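 note: 0% = DMSO-treated RORA cells and 100% = added signal equal to DMSO minus mock-transfected cells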
# M1 agonist = agonists of M1 muscarinic receptor. CHO-M1 cells, Fluo-4 calcium fluorescence, agonist mode; stronger effect = higher value. B-score at 10 µM. 3% of 64,000 active. AID 626;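 active = fluorescence rise, raw or as B-score row- and column-corrected plate score, outside the 99.7% band of its plate's samples, either direction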
# SF-1 act = activates the human nuclear receptor SF-1. 1.9% of 65,000 active. CHO-K1 Gal4-SF-1 LBD luciferase reporter; % increase over DMSO SF-1-specific signal. Q13285. activation, % at 10 µM;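 active = activation above the mean activation of all tested compounds plus 3 SD, cut at about 50% in these data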
#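 material = CHO-K1 cells with Gal4–hSF-1 LBD chimera plus Gal4-driven luciferase | compound = 10 µM single point, 1% DMSO | incubation = 20 h compound exposure at 37 °C after 1 h cell settling | measured by = SteadyLite luciferase luminescence | evaluation = percent activation relative to DMSO median and mock-transfected background | control set = DMSO negative control and −SF1 background wells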
# D1 mod = allosterically modulates the human D1 dopamine receptor; P21728; HEK293 D1, CRE-luciferase, dopamine EC30 potentiation; actives deviate in either direction; B-score at 10 µM; 5.9% of 58,000 active; AID 641;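 active = luminescence count or its row- and column-corrected plate score outside the 99.7% band of the plate's sample wells, on either side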
# M1 ag confirm = confirmation of rat M1 muscarinic receptor agonists; shares compounds with M1 agonist; CHO-M1 cells, Fluo-4 calcium fluorescence, agonist mode; actives lie on both sides; fluorescence change (max-min) at 10 µM; 19% of 1,700 active; AID 1488;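 active = fluorescence change differs from the solvent-only DMSO control mean at a set confidence level in both duplicate runs; inconclusive = differs from solvent-only control mean in just one of two runs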;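 note: an EC20 dose of acetylcholine follows compound addition during the same imaging run; raw fluorescence intensity difference in instrument units with no normalization to controls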
# M4 ag counter = activates rat M4 receptor in counter-screen for M1 agonists. shares compounds with M1 agonist. CHO M4/Gqi5 cells, Fluo-4 calcium fluorescence, agonist mode; actives lie on both sides. fluorescence change (max-min) at 10 µM. 9% of 1,700 active;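 active = fluorescence change differing from the plate's solvent-only control wells at 99.7% confidence in both duplicates, whether higher or lower; inconclusive = differs from solvent controls in only one of two duplicates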
# * marks the source's active call; other numbers are inactive results; ? = inconclusive; / = no result given.
SMILES,M1 antag,HePTP inh,RORA act,M1 agonist,SF-1 act,D1 mod,M1 ag confirm,M4 ag counter
Cn1c(C(=O)NCCN2CCc3ccccc3C2)cc2c(=O)n(C)c3ccccc3c21,-2.02,5.0,6.4,2.91*,16.3,-0.312,?,-48.9
COc1cc2c(cc1OC)CN(Cc1nc3ccsc3c(=O)[nH]1)CC2,0.259,7.3,-11.1,1.31,-5.8,1.25,/,/
Cn1c(SCC2CCCO2)nnc1-c1ccncc1 (stereo not drawn),0.639,8.2,-9.6,-0.283,-6.8,1.1,/,/
O=C(NC(=S)Nc1ccccc1[N+](=O)[O-])c1ccccc1Cl,/,-9.0,/,/,/,/,/,/
COc1ccccc1NC(=O)c1ccccc1-c1nc(-c2ccccc2OC)no1,-1.43,7.4,-5.7,7.31*,-4.6,-2.72,-28.9*,-50.1
COc1ccccc1C1C=C(c2ccc(Cl)cc2)Nc2nc(NS(C)(=O)=O)nn21 (stereo not drawn),1.05,7.4,-5.7,54.2*,-17.0,-0.119,88*,61.7
COc1ccc2c(c1)CC/C2=N\OC(=O)c1cccc2ccccc12,/,5.3,/,/,/,/,/,/
Cc1ccc(-c2nnc(N3CCN(c4ccccn4)CC3)c3ccccc23)cc1,-3.49*,16.0,-6.0,1.97*,-4.5,-2.87,?,-52.5
Cc1cccc(N2CCN(C(=O)c3cc4c(=O)n(C)c5ccccc5c4n3C)CC2C)c1 (stereo not drawn),-0.0233,9.3,16.9,5.49*,0.1,-4.82*,-4.38,-20.7
CCOC(=O)C1CCN(C2CC(=O)N(c3ccc(C)cc3)C2=O)CC1 (stereo not drawn),/,11.8,/,/,/,/,/,/
COc1ccc(CN(Cc2cc3cccc(C)c3[nH]c2=O)C(=O)N(C)C)cc1,-1,6.1,-2.6,3.54*,-8.0,-0.682,-16.3,-48.8
O=C(NCc1ccco1)c1cnn2c1NC(c1ccccc1)CC2C(F)(F)F (stereo not drawn),1.02,1.4,-17.4,0.28,10.7,/,/,/
Clc1ccc2c(c1)CNc1c(ncnc1N1CCOCC1)O2,-1.97*,-2.2,-8.2,2.72*,-0.7,-0.643,?,-74.4
CN(Cc1ccccc1)c1nc2c(c(=O)[nH]c(=O)n2C)n1CCCSc1ncccn1,0.0166,8.9,11.3,0.361,18.9,/,/,/
COc1cccc(NC=C2C(=O)OC3(CCCCC3)OC2=O)c1,-0.462,9.5,-6.4,2.73*,17.4,-0.153,-11.2,-44.4
CCN(CC)CCCOc1ccc(C)cc1Cl,/,-6.8,/,/,/,/,/,/
O=C(Nc1ccc(F)cc1)N1CCN(c2nc3ccccc3s2)CC1,-0.226,-7.9,2.8,-0.14,-25.2,0.263,/,/
O=c1[nH]c2c(s1)C=Nc1ccccc1N2,-0.904,5.1,2.1,69.4*,13.9,-0.124,249*,227*
CC(=O)Nc1cccc(-c2nc3ccccc3s2)c1,/,9.1,/,/,/,/,/,/
CC(C)NC(=O)NC(=O)COC(=O)Cc1ccsc1,-1.26,-9.2,27.0,0.534,-1.4,-0.0396,/,/
N=c1nc(N2CCCCC2)cc(N)n1O,-0.316,8.3,-12.6,10.1*,-6.2,0.389,-4.37,-26.4
CCn1c(SC)nnc1-c1sc2cc(Cl)ccc2c1Cl,-2.15,8.2,-10.2,-0.00998,-15.9,-0.493,/,/
C=CCn1c2ccccc2c2nnc(SCCCn3c(=O)[nH]c4ccccc43)nc21,-6.62*,11.2,3.0,5.32*,-5.7,2.33,-3.69,-18.2
Cn1c(CNc2ccc(O)cc2)nc2ccccc21,/,-4.9,/,/,/,/,/,/
c1ccc(-c2nnc(SCc3cn4ccsc4n3)o2)cc1,-0.422,6.6,41.8,38.8*,16.5,0.761,-13.1,-40.4
COc1ccc(C2C(C(=O)c3cccs3)=C(O)C(=O)N2c2nncs2)cc1OC (stereo not drawn),/,9.1,/,/,/,/,/,/
